This note sets out measurements from ChEMBL document CHEMBL2385053, “Novel isoquinoline derivatives as antimicrobial agents” (2013).

The subject of assay [1] is Bacillus cereus. Description: Bactericidal activity against Bacillus cereus CECT 148 at 0.2 mg/disk after 24 hrs by paper disk-agar diffusion method. The assay is classed as functional. Summed up: (§1)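 Each bacterial strain was taken from a 24-h culture on solid medium, reactivated in Nutrient Broth, and grown a further 24 h at 28 or 37 °C depending on the strain. 1 mL of suspension was mixed with 15 mL Plate Count Agar. Four 0.5 cm paper disks (0.2 mg/disk) were placed on the set agar. Controls were vehicle-only disks and tetracycline. Plates were incubated 24 h, dark, 28 or 37 °C. The inhibition zone was read in mm as the mean ± SE of three independent experiments.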

The subject of assay [2] is Enterococcus faecalis. Kind of assay: Bactericidal activity against Enterococcus faecalis CECT 481 at 0.2 mg/disk after 24 hrs by paper disk-agar diffusion method. The assay is classed as functional. Summed up:
as §1

The subject of assay [3] is Fusarium culmorum. Kind of assay: Fungicidal activity against Fusarium culmorum CCM 172 at 0.2 mg/disk after 72 hrs by paper disk-agar diffusion method. In kind it is functional. Summed up:
(§2)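 Fungi were grown on potato dextrose agar (PDA) for 7 days at 28 °C. Conidia were suspended to ~10⁶/mL in 0.05% Tween 80 in sterile water, and 1 mL was mixed into 15 mL PDA. Four 0.5 cm paper disks (0.2 mg/disk) were placed on the set agar. Controls were vehicle-only disks and benomyl at species-dependent doses. The inhibition zone was read in mm at 72 h as the mean ± SE of three independent experiments.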

Assay [4] concerns Escherichia coli. Kind of assay: Bactericidal activity against Escherichia coli CECT 100 at 0.2 mg/disk after 24 hrs by paper disk-agar diffusion method. The assay is classed as functional. Put shortly: as §1
For assay [5], the system named is Pectobacterium carotovorum. Description: Bactericidal activity against Erwinia carotovora CECT 225 at 0.2 mg/disk after 24 hrs by paper disk-agar diffusion method. In kind it is functional. Summed up: as §1
In assay [6] the test system is Escherichia coli. Kind of assay: Bactericidal activity against Escherichia coli CECT 405 at 0.2 mg/disk after 24 hrs by paper disk-agar diffusion method. The assay is classed as functional. Put shortly:
as §1

Assay [7] concerns Phytophthora citrophthora. Description: Fungicidal activity against Phytophthora citrophthora CECT 2353 at 0.2 mg/disk after 72 hrs by paper disk-agar diffusion method. In kind it is functional. Put shortly: as §2
The test system of assay [8] is Aspergillus parasiticus. Kind of assay: Fungicidal activity against Aspergillus parasiticus CECT 2681 at 0.2 mg/disk after 72 hrs by paper disk-agar diffusion method. The assay is classed as functional. Summed up: as §2
Assay [9] relates to Staphylococcus aureus. Description: Bactericidal activity against Staphylococcus aureus CECT 86 at 0.2 mg/disk after 24 hrs by paper disk-agar diffusion method. In kind it is functional. Put shortly: as §1
In assay [10] the test system is Geotrichum candidum. Description: Fungicidal activity against Geotrichum candidum CCM 245 at 0.2 mg/disk after 72 hrs by paper disk-agar diffusion method. In kind it is functional. Summed up: as §2
Assay [11] relates to Trichoderma viride. Kind of assay: Fungicidal activity against Trichoderma viride CECT 2423 at 0.2 mg/disk after 72 hrs by paper disk-agar diffusion method. In kind it is functional. Summed up: as §2
For assay [12], the system named is Salmonella typhi. Kind of assay: Bactericidal activity against Salmonella typhi CECT 409 at 0.2 mg/disk after 24 hrs by paper disk-agar diffusion method. The assay is classed as functional, Salmonella enterica subsp. enterica serovar Typhi. Put shortly: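 Paper disk-agar diffusion, run in triplicate. 24-h culture reactivated in nutrient broth and grown a further 24 h at 28 or 37 °C by species. 1 mL suspension mixed into 15 mL plate count agar. Four 0.5 cm disks placed per plate, incubated 24 h in the dark. Inhibition zone (mm) reported as mean ± SE of three independent experiments; vehicle disks as negative control.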

Regarding `COc1ccc(C(=O)OCCCCCC2c3cc(OC)c(OC)cc3CCN2C)cc1` (stereo unspecified), the “inhibition zone (IZ)” value in assay [1] is reported as 10.33 mm; in assay [2], 11.33 mm; in assay [3] it was 5.5 mm; in [4], 10.83 mm; in assay [5] it was 10.33 mm; in assay [6] it was 11.33 mm. For the same molecule, the “inhibition zone (IZ)” value in [7] worked out at 0 mm; in assay [8], 0 mm; in assay [9], 11.33 mm; in assay [10], 7.33 mm; in assay [11] it was 5.5 mm.
As to `COc1cc2c(cc1OC)C(CCCCCOC(=O)CCc1ccccc1)N(C)CC2` (stereo unspecified), the “inhibition zone (IZ)” value in assay [1] is reported as 10.33 mm; in assay [2] it was 8.67 mm; in assay [3], 6.33 mm; in assay [4], 11.33 mm; in assay [5] it was 10.67 mm; in assay [6] it was 8.67 mm. Besides, the “inhibition zone (IZ)” value was 6.67 mm in assay [7]; 0 mm in assay [8]; 9.67 mm in assay [9]; 7.83 mm in assay [10]; 8 mm in [11].
With `COc1ccc(CCNC(=O)OCCCCCC2c3cc(OC)c(OC)cc3CCN2C)cc1` (stereo unspecified), the “inhibition zone (IZ)” value came to 12 mm in assay [1]; 11 mm in assay [2]; 0 mm in [3]; 10.67 mm in assay [4]; 17 mm in assay [5]; 13.33 mm in assay [6]. Further, the “inhibition zone (IZ)” value in assay [7] was found to be 0 mm; in assay [8], 0 mm; in assay [9], 9 mm; in assay [10], 7 mm; in assay [11] it was 0 mm.
In the case of `CCCCC1=[N+](C)CCc2cc(OC)c(OC)cc21`, the “inhibition zone (IZ)” value was 7 mm in [1]; 7 mm in [2]; 0 mm in [4]; 7 mm in assay [5]; 7 mm in assay [6]; 6.75 mm in [12]. Moreover, the “inhibition zone (IZ)” value in [9] worked out at 7 mm.
On to `COC(=O)CCCCC1=[N+](C)CCc2cc(OC)c(OC)cc21`, for which the “inhibition zone (IZ)” value in [1] is given as 6.33 mm; in assay [2] it was 0 mm; in assay [4], 0 mm; in assay [5], 5.5 mm; in assay [6], 0 mm; in assay [12] it was 0 mm. Further, in [9], the “inhibition zone (IZ)” value is given as 0 mm.
Turning to `COC(=O)CCCCC1c2cc(OC)c(OC)cc2CCN1C` (stereo unspecified), the “inhibition zone (IZ)” value in assay [1] was determined as 6.33 mm; in assay [2], 0 mm; in [4], 5.83 mm; in [5], 0 mm; in [6] it was 0 mm; in assay [12], 0 mm. Further, in assay [9], the “inhibition zone (IZ)” value was 5.5 mm.
For the molecule `CN(C)[C@@H]1C(O)=C(C(N)=O)C(=O)[C@@]2(O)C(O)=C3C(=O)c4c(O)cccc4[C@@](C)(O)[C@H]3C[C@@H]12` [TETRACYCLINE], the “inhibition zone (IZ)” value in assay [1] was 23.33 mm; in assay [2] it was 31.17 mm; in assay [4], 25.67 mm; in [5], 34.67 mm; in assay [6], 25.67 mm; in [12], 24.33 mm. Besides, in [9], the “inhibition zone (IZ)” value was 27 mm.
